This note sets out measurements from ChEMBL document CHEMBL4304813 (ACS Med Chem Lett, 2019).

Values after ≈ are worked out from the molar mass of the structure shown. Active and inactive are the calls of the source. No cut-off for these calls is given here.

Series [1] in a line: Inhibition of Hedgehog signaling pathway in mouse ASZ001 cells assessed as decrease in Gli1 mRNA expression after 48 hrs by qRT-PCR analysis. The format is cell-based. The settings on record: ASZ001, 48 h. In short, it runs like this: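 Hh-dependent murine basal cell carcinoma line ASZ001; read-out is Gli1 mRNA expression. IC50 given as mean ± SEM of at least two separate experiments, each run in triplicate.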
On the technique in general: Real-time PCR tracks product formation cycle by cycle.

Series [2] can be described thus: Aqueous solubility of the compound. It counts as physicochemical. The settings on record: buffer.
For series [3], the species on record is Mus musculus. The series is described as follows: Inhibition of Hedgehog signaling pathway in mouse C3H10T1/2 cells assessed as reduction in recombinant mouse sonic hedgehog/oxysterol-induced Gli1 mRNA expression by q-PCR analysis. The format is cell-based.
A short description of series [4]: Growth inhibition of human HC04 cells assessed as decrease in cell viability after 72 hrs by CellTiter96 AQueous non radioactive cell proliferation assay. In short, it runs like this: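 HC-04 is a human hepatocyte-derived line rich in drug-metabolizing enzymes. Anti-proliferative activity is reported as GI50.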
The species named for series [5] is Mus musculus. The series is described as follows: Potency index, ratio of ITZ IC50 to test compound IC50 for inhibition of Hedgehog signaling pathway in mouse ASZ001 cells assessed as decrease in Gli1 mRNA expression after 48 hrs by qRT-PCR analysis. It counts as cell-based.
Series [6] in a line: Solubility in PBS at pH 7.4 under shaking condition by HPLC analysis. It counts as physicochemical.
Series [7] in a line: Microsomal stability in human liver microsomes assessed as intrinsic clearance at 1 uM in presence of NADPH/phosphate buffer by LC-MS/MS analysis. It counts as ADME, Microsome. The settings on record: read-out: CLH.
Series [8] in a line: Microsomal stability in human liver microsomes assessed as half-life at 1 uM in presence of NADPH/phosphate buffer by LC-MS/MS analysis. It counts as ADME, Microsome. (In general: Microsomes from liver hold many membrane-bound enzymes, among them those of drug oxidation.)
Series [9] can be described thus: Solubility in PBS at pH 4 under shaking condition by HPLC analysis. The format is physicochemical.
Another series relates to MEF. Briefly: Inhibition of Hedgehog signaling pathway in Sufu-deficient mouse MEF cells assessed as decrease in Gli1 mRNA expression by q-PCR analysis relative to control. The format is cell-based.
Series [10] is described as follows: Drug level in human liver microsomes treated with 1-(4-(4-(((2S,4R)-2-(2,4-dichlorophenyl)-2-methyl-1,3-dioxolan-4-yl)methoxy)phenyl)piperazin-1-yl)-2-(3-hydroxyphenyl)ethanone assessed as increase in 1-(4-(((2S,4R)-2-(2,4-dichlorophenyl)-2-methyl-1,3-dioxolan-4-yl)methoxy)phenyl)piperazine formation at 1 uM in presence of NADPH by LC-MS/MS analysis. It counts as ADME, Microsome.

Series [11] can be described thus: Drug level in human liver microsomes treated with 1-(4-(4-(((2S,4R)-2-(2,4-dichlorophenyl)-2-methyl-1,3-dioxolan-4-yl)methoxy)phenyl)piperazin-1-yl)-3-(3-hydroxyphenyl)propan-1-one formation at 1 uM in presence of NADPH by LC-MS/MS analysis. It counts as ADME, Microsome.
The nature of series [12]: Drug metabolism in human liver microsomes assessed as increase in 1-(4-(((2S,4R)-2-(2,4-dichlorophenyl)-2-methyl-1,3-dioxolan-4-yl)methoxy)phenyl)piperazine formation at 1 uM in presence of NADPH by LC-MS/MS analysis. It counts as ADME, Microsome.
Series [13] in a line: Drug metabolism in human liver microsomes assessed as increase in oxidized metabolite formation at 1 uM in presence of NADPH by LC-MS/MS analysis. It counts as ADME, Microsome.

`C[C@]1(c2ccc(Cl)cc2Cl)OC[C@@H](COc2ccc(N3CCN(C(=O)/C=C/c4cccc(O)c4)CC3)cc2)O1`: in series [1], the IC50 – broadly, the concentration at which inhibition is half-maximal – came to 220 nM.

Regarding `C[C@]1(c2ccc(Cl)cc2Cl)OC[C@@H](COc2ccc(N3CCN(C(=O)c4ccccn4)CC3)cc2)O1`, in series [1], the IC50 amounted to 1420 nM.

On to `C[C@]1(c2ccc(Cl)cc2Cl)OC[C@@H](COc2ccc(N3CCN(C(=O)c4ccc(N)cc4)CC3)cc2)O1`, for which the IC50 in series [1] turned out to be 280 nM.

Consider `C[C@]1(c2ccc(Cl)cc2Cl)OC[C@@H](COc2ccc(N3CCN(C(=O)c4cccnc4)CC3)cc2)O1`, for which the IC50 in series [1] was 1300 nM.

For `C[C@]1(c2ccc(Cl)cc2Cl)OC[C@@H](COc2ccc(N3CCN(C(=O)CCc4cccc(O)c4)CC3)cc2)O1`, the figures for the solubility result in series [2] and in [6] were “Soluble” and 0.03 µM (≈ 0.0171 µg/mL), respectively. In the series listed under Mus musculus [3], the inhibition entry is “Active”. Besides, the GI50 – broadly, the concentration at which growth is held to half of that of the control – at 72 h in [4] is 13200 nM. Also, the Ratio IC50 in the series listed under Mus musculus [5] stood at 2. In addition, in series [7], the microsomal CLint at 1 µM was 218 µL/min/mg. Also, in [8], the half-life (in general, how long it takes for the measured level to halve) at 1 µM stood at 3.2 min. Further, in [1], the IC50 is 81 nM.

As to `C[C@]1(c2ccc(Cl)cc2Cl)OC[C@@H](COc2ccc(N3CCN(C(=O)/C=C/c4ccc(O)cc4)CC3)cc2)O1`, the IC50 in series [1] worked out at 360 nM.

Consider `C[C@]1(c2ccc(Cl)cc2Cl)OC[C@@H](COc2ccc(N3CCN(C(=O)c4ccncc4)CC3)cc2)O1`, for which the IC50 in series [1] stood at 570 nM.

For the compound `COc1cccc(CCC(=O)N2CCN(c3ccc(OC[C@@H]4CO[C@](C)(c5ccc(Cl)cc5Cl)O4)cc3)CC2)c1`, in [1], the IC50 is 460 nM.

`C[C@]1(c2ccc(Cl)cc2Cl)OC[C@@H](COc2ccc(N3CCN(C(=O)N/N=C/c4cccc(O)c4)CC3)cc2)O1`: the IC50 in series [1] was determined as 120 nM.

Consider `C[C@]1(c2ccc(Cl)cc2Cl)OC[C@@H](COc2ccc(N3CCN(C(=O)CCc4ccc(O)cc4)CC3)cc2)O1`, for which, in [1], the IC50 was found to be 260 nM.

For the compound `C[C@]1(c2ccc(Cl)cc2Cl)OC[C@@H](COc2ccc(N3CCN(C(=O)CCc4ccccc4)CC3)cc2)O1`, in [1], the IC50 was 230 nM.

Take `C[C@]1(c2ccc(Cl)cc2Cl)OC[C@@H](COc2ccc(N3CCN(C(=O)CCc4ccc(O)c(O)c4)CC3)cc2)O1`: the concentration in solution in series [6] (solubility) was 0.84 µM (≈ 0.494 µg/mL). Moreover, the microsomal CLint at 1 µM in [7] came out at 105 µL/min/mg. In addition, the half-life at 1 µM in series [8] came to 6.6 min. For the same compound, the IC50 in series [1] came to 89 nM.

`C[C@]1(c2ccc(Cl)cc2Cl)OC[C@@H](COc2ccc(N3CCN(CCCc4cccc(O)c4)CC3)cc2)O1`: the solubility (as a rule, the concentration that dissolves in the medium under given conditions) in series [6] amounted to 0.02 µM (≈ 0.0112 µg/mL); in series [9] it was 0.13 µM (≈ 0.0725 µg/mL). In addition, in series [7], the microsomal CLint at 1 µM turned out to be 50 µL/min/mg. In addition, in series [8], the half-life at 1 µM was found to be 14 min. The IC50 in series [1] was 870 nM.

Regarding `C[C@]1(c2ccc(Cl)cc2Cl)OC[C@@H](COc2ccc(N3CCN(C(=O)c4ccc(O)cc4)CC3)cc2)O1`, the IC50 in series [1] was 580 nM.

Turning to `C[C@]1(c2ccc(Cl)cc2Cl)OC[C@@H](COc2ccc(N3CCNCC3)cc2)O1`, the solubility result in series [2] was “Soluble”. Also, the inhibition entry in the series filed under Mus musculus [3] is “Active”. Also, the GI50 at 72 h in [4] turned out to be 27300 nM. Moreover, in the series on MEF, the inhibition result is “inactive”. Moreover, the Drug uptake result in series [10] and in series [11] was “Active” throughout. Also, the microsomal CLint at 1 µM in [7] came out at 13.7 µL/min/mg. For the same compound, the half-life at 1 µM in series [8] came out at 50.7 min. Also, the IC50 in [1] is 22 nM.

`C[C@@]1(c2ccc(Cl)cc2Cl)OC[C@@H](COc2ccc(N3CCN(C(=O)N/N=C/c4cccc(O)c4)CC3)cc2)O1`: the IC50 in [1] was 580 nM.

On to `C[C@]1(c2ccc(Cl)cc2Cl)OC[C@@H](COc2ccc(N3CCN(C(=O)c4ccc([N+](=O)[O-])cc4)CC3)cc2)O1`, for which the IC50 in series [1] is 160 nM.

With `C[C@]1(c2ccc(Cl)cc2Cl)OC[C@@H](COc2ccc(N3CCN(C(=O)CCCc4ccc(O)cc4)CC3)cc2)O1`, in series [1], the IC50 worked out at 470 nM.

For the compound `C[C@]1(c2ccc(Cl)cc2Cl)OC[C@@H](COc2ccc(N3CCN(C(=O)Cc4cccc(O)c4)CC3)cc2)O1`, the Drug metabolism entry in series [12] and in [13] was “Metabolite_Detected” each time. The microsomal CLint at 1 µM in series [7] came out at 33.9 µL/min/mg. Besides, in series [8], the half-life at 1 µM stood at 20.4 min. The IC50 in series [1] came to 380 nM.

For the compound `CCC(C)n1ncn(-c2ccc(N3CCN(c4ccc(OCC5COC(Cn6cncn6)(c6ccc(Cl)cc6Cl)O5)cc4)CC3)cc2)c1=O` (stereo unspecified) [ITRACONAZOLE], the inhibition entry in the series listed under Mus musculus [3] is “Active”. Besides, in the series with MEF, the inhibition entry was “inactive”. In addition, the IC50 in series [1] turned out to be 140 nM.

On to `C[C@]1(c2ccc(Cl)cc2Cl)OC[C@@H](COc2ccc(N3CCN(C(=O)c4cccc(O)c4)CC3)cc2)O1`, for which the microsomal CLint at 1 µM in series [7] came to 43 µL/min/mg. Also, the half-life at 1 µM in series [8] worked out at 15.9 min. Further, in [1], the IC50 was 260 nM.

In the case of `C[C@]1(c2ccc(Cl)cc2Cl)OC[C@@H](COc2ccc(N3CCN(C(=O)N/N=C/c4ccc(O)cc4)CC3)cc2)O1`, the solubility in series [6] was 0.02 µM (≈ 0.0117 µg/mL); in series [9], 0.05 µM (≈ 0.0293 µg/mL). Also, the microsomal CLint at 1 µM in series [7] worked out at 60 µL/min/mg. Moreover, in series [8], the half-life at 1 µM is 11.4 min. The IC50 in [1] is 960 nM.
